Data taken from ChEMBL document CHEMBL2406990, “Guanidine alkaloids from Plumbago zeylanica” (J Nat Prod, 2013).

Columns and labels:
PANC-1 = assay: Cytotoxicity against human PANC1 cells after 72 hrs by SRB assay; assay type: functional, cell-based; conditions: PANC-1, 72 h
Outline: (§1)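 Cells seeded and left 24 h, then exposed to serial dilutions of compound (top concentration 100 μM). Incubation 72 h at 37 °C in humidified 5% CO2. Fixed with 10% trichloroacetic acid (4 °C, 1 h), water-washed, dried, stained 15 min with 0.4% SRB in 1% acetic acid. Unbound dye removed with 1% acetic acid, bound dye taken up in 10 mM Tris base, A510 read. Triplicate, IC50.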

MDA-MB-231 = assay: Cytotoxicity against human MDA-MB-231 cells after 72 hrs by SRB assay; assay type: functional, cell-based; conditions: MDA-MB-231, 72 h; outline: as §1

Compound	IC50 (PANC-1)	IC50 (MDA-MB-231)
CC1=C[C@@H](C[C@@H](C(=O)O)[C@@H]2CN(CC(O)CCO[C@H]3OC[C@@H](O)[C@H](O)[C@H]3O)C(=N)N2)OC1=O (stereo partly drawn)	> 10 µM	> 10 µM
CC(C)(O)CCC[C@@H](C(=O)O)[C@@H]1CNC(=N)N1	> 10 µM	> 10 µM
CC(C)=CCC[C@@H](C(=O)O)[C@@H]1CN(CC(O)CCO)C(=N)N1 (stereo partly drawn)	> 10 µM	> 10 µM
C/C(=C\CC[C@@H](C(=O)O)[C@@H]1CNC(=N)N1)CO	> 10 µM	> 10 µM
C/C(=C\CC[C@@H](C(=O)O)[C@@H]1CN(CC(O)CCO)C(=N)N1)CO (stereo partly drawn)	> 10 µM	> 10 µM
CC(=O)O[C@H]1C(=O)[C@@]2(C)[C@H]([C@H](OC(=O)c3ccccc3)[C@]3(O)C[C@H](OC(=O)[C@H](O)[C@@H](NC(=O)c4ccccc4)c4ccccc4)C(C)=C1C3(C)C)[C@]1(OC(C)=O)CO[C@@H]1C[C@@H]2O [PACLITAXEL]	< 1 µM	< 1 µM
CC1=C[C@@H](C[C@@H](C(=O)O)[C@@H]2CNC(=N)N2)OC1=O	> 10 µM	> 10 µM
CC(C)=CCC[C@@H](C(=O)O)[C@@H]1CN(CC(O)CCO[C@H]2OC[C@@H](O)[C@H](O)[C@H]2O)C(=N)N1 (stereo partly drawn)	> 10 µM	> 10 µM
CC(C)=C[C@@H]1C[C@@H](C(=O)O)[C@@H]2CN(CC(O)CCO)C(=N)N12 (stereo partly drawn)	> 10 µM	> 10 µM
C/C(=C\CC[C@@H](C(=O)O)[C@@H]1CN(CC(O)CCO[C@H]2OC[C@@H](O)[C@H](O)[C@H]2O)C(=N)N1)CO (stereo partly drawn)	> 10 µM	> 10 µM
CC(C)=C[C@@H]1C[C@@H](C(=O)O)[C@@H]2CNC(=N)N12	> 10 µM	> 10 µM
CC1=C[C@@H](C[C@@H](C(=O)O)[C@@H]2CN(CC(O)CCO)C(=N)N2)OC1=O (stereo partly drawn)	> 10 µM	> 10 µM
CC(C)=CCC[C@@H](C(=O)O)[C@@H]1CNC(=N)N1	> 10 µM	> 10 µM
CC(C)=C[C@@H]1C[C@@H](C(=O)O)[C@@H]2CN(CC(O)CCO[C@H]3OC[C@@H](O)[C@H](O)[C@H]3O)C(=N)N12 (stereo partly drawn)	> 10 µM	> 10 µM
